The text below walks through data of ChEMBL document CHEMBL4665669, “Novel tertiary sulfonamide derivatives containing benzimidazole moiety as potent anti-gastric cancer agents: Design, synthesis and SAR studies” (Eur J Med Chem, 2019).

For experiment [1], the system named is MGC-803. As to the kind of experiment: Anticancer activity against human MGC-803 cells assessed as inhibition of cell proliferation after 48 hrs by MTT assay. The format is functional, cell-based. The conditions noted are these: MGC-803, 48 h. The method, boiled down:
(§1)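 MTT assay with 48 h compound exposure. MTT solution was then added and incubated 4 h at 37 °C, the supernatant discarded and formazan dissolved in DMSO, with absorbance read at 490 nm. IC50 values were calculated from three independent experiments, reported as mean SD.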

Experiment [2] concerns PC-3. As to the kind of experiment: Anticancer activity against human PC-3 cells assessed as inhibition of cell proliferation after 48 hrs by MTT assay. Format: functional, cell-based. As to conditions: PC-3, 48 h. The method, boiled down: as §1
For orientation: Tetrazolium assays rely on reduction of a dye to a coloured formazan, in cell work by metabolically active cells.

The subject of experiment [3] is MCF7. In words: Anticancer activity against human MCF7 cells assessed as inhibition of cell proliferation after 48 hrs by MTT assay. The format is functional, cell-based. The conditions noted are these: MCF7, 48 h. The gist of the method:
as §1

For experiment [4], the system named is HGC-27. As to the kind of experiment: Anticancer activity against human HGC-27 cells assessed as inhibition of cell proliferation after 48 hrs by MTT assay. The format is functional, cell-based. As to conditions: HGC-27, 48 h. The method, boiled down:
as §1

Experiment [5] relates to SGC-7901. In words: Anticancer activity against human SGC-7901 cells assessed as inhibition of cell proliferation after 48 hrs by MTT assay. As to conditions: SGC-7901, 48 h. The format is functional, cell-based. The method, boiled down:
as §1

The subject of experiment [6] is GES1. As to the kind of experiment: Cytotoxicity against human GES1 cells assessed as inhibition of cell proliferation after 48 hrs by MTT assay. Format: cell-based. As to conditions: GES1, 48 h. The method, boiled down:
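Normal gastric epithelial GES-1 cells were exposed to compound for 48 h. MTT was then added for 4 h at 37 °C. Formazan was dissolved in DMSO after the supernatant was removed, and absorbance was read at 490 nm. IC50 was computed from three independent experiments, given as mean SD.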

A short description of experiment [7]: Inhibition of HIF in human LN229 cells transfected with HRE-luc/LacZ by dual luciferase reporter gene assay. The format is cell-based. The conditions noted are these: LN-229. (In general: Reporter assays use an easily measured gene product as a stand-in for the process of interest.)
The target in experiment [8] is Carbonic anhydrase 9 (Homo sapiens, UniProt Q16790). In words: Inhibition of recombinant human CA9 preincubated for 15 mins by phenol red dye based stopped flow CO2 hydration assay.

A word on the IC50: it is the concentration at which inhibition is half-maximal. As for `COc1cc(N(Cc2nc3ccccc3[nH]2)C(=O)c2ccc(C(C)(C)C)cc2)cc(OC)c1OC`, the IC50 in experiment [1] is greater than 50 µM; in experiment [2] it was 46 µM; in experiment [3] it was 48.8 µM.
In the case of `COc1ccc(CN(c2cc(OC)c(OC)c(OC)c2)S(=O)(=O)c2ccc(C)cc2)cc1`, the IC50 in experiment [1] stood at 4.34 µM; in experiment [2], 8.22 µM; in experiment [3], 10.1 µM.
As for `COc1cc(N(Cc2nc3ccccc3[nH]2)C(=O)c2cccc(Cl)c2)cc(OC)c1OC`, the values for the IC50 in experiment [1], in experiment [2] and in experiment [3] were greater than 50 µM, greater than 50 µM and 34.9 µM, respectively.
Take `O=c1[nH]cc(F)c(=O)[nH]1` [FLUOROURACIL]: the IC50 was 18.4 µM in experiment [2]; 17.1 µM in experiment [3]; 4.28 µM in experiment [4]; 5.54 µM in experiment [5]; 10.2 µM in experiment [6].
For `Cc1ccc(S(=O)(=O)N(Cc2nc3ccccc3[nH]2)c2ccc(F)cc2)cc1`, the values for the IC50 in experiment [1], in experiment [2] and in experiment [3] were 34.6 µM, 45 µM and greater than 50 µM, respectively.
For `COc1ccc(N(Cc2nc3ccccc3[nH]2)S(=O)(=O)c2ccc(C)cc2)cc1`, in that order: greater than 50 µM, greater than 50 µM and greater than 50 µM.
As to `COc1cc(N(Cc2nc3ccccc3[nH]2)S(=O)(=O)c2ccc(Br)cc2)cc(OC)c1OC`, the results for the IC50 in experiment [1], in experiment [2] and in experiment [3] were 2.19 µM, 6.89 µM and 7.74 µM, respectively.
In the case of `COc1cc(N(Cc2nc3ccccc3[nH]2)C(=O)c2ccccc2)cc(OC)c1OC`, the IC50 in experiment [1], in experiment [2] and in experiment [3] was greater than 50 µM in each case.
For the compound `COc1ccc(CN(c2cc(OC)c(OC)c(OC)c2)S(=O)(=O)c2ccc(OC)c(OC)c2)cc1`, the IC50 came out at 8.31 µM in experiment [1], 20.1 µM in experiment [2] and 22.7 µM in experiment [3].
Consider `COc1cc(N(Cc2ccc(Br)cc2)S(=O)(=O)c2ccc(C)cc2)cc(OC)c1OC`, for which the figures for the IC50 in experiment [1], in experiment [2] and in experiment [3] were 1.61 µM, 4.68 µM and 10.9 µM, respectively.
In the same order, the values of `Cc1ccc(N(Cc2nc3ccccc3[nH]2)S(=O)(=O)c2ccc(C)cc2)cc1` are 41.2 µM, 48.9 µM and greater than 50 µM.
Regarding `COc1cc(N(Cc2nc3ccccc3[nH]2)C(=O)c2ccc(Br)cc2)cc(OC)c1OC`, the half-inhibitory concentration (IC50) was 14.6 µM in experiment [1], 19.9 µM in experiment [2] and greater than 50 µM in experiment [3].
As to `COc1cc(N(Cc2nc3ccccc3[nH]2)C(=O)c2ccc(F)cc2)cc(OC)c1OC`, the IC50 in experiment [1] was found to be 23.6 µM; in experiment [2], 21.9 µM; in experiment [3], 45.2 µM.
For `COc1cc(N(Cc2csc3ccc(Cl)cc23)S(=O)(=O)c2ccc(C)cc2)cc(OC)c1OC`, in that order: 3.45 µM, 15.2 µM and 8.95 µM.
For `COc1cc(N(Cc2ccccc2)S(=O)(=O)c2ccc(C)cc2)cc(OC)c1OC`, in that order: 3.57 µM, 7.81 µM and 10.2 µM.
For `COc1cc(N(Cc2nc3ccccc3[nH]2)C(=O)c2ccc(C)cc2)cc(OC)c1OC`, in that order: 30.5 µM, 42 µM and 49.2 µM.
With `COc1cc(N(Cc2nc3ccccc3[nH]2)S(=O)(=O)c2ccccc2Cl)cc(OC)c1OC`, the IC50 came out at 19.1 µM in experiment [1], 34.5 µM in experiment [2] and 38.1 µM in experiment [3].
Turning to `COc1ccc(N(Cc2nc3ccccc3[nH]2)S(=O)(=O)c2ccc(C)cc2)cc1OC`, the IC50 in experiment [1], in experiment [2] and in experiment [3] was greater than 50 µM throughout.
For `COc1ccc(S(=O)(=O)N(Cc2nc3ccccc3[nH]2)c2cc(OC)c(OC)c(OC)c2)cc1OC`, the IC50 in experiment [1] was found to be 22.5 µM; in experiment [2] it was 30.4 µM; in experiment [3] it was 47.7 µM.
As for `COc1cc(N(Cc2ccc(F)cc2)S(=O)(=O)c2ccc(C)cc2)cc(OC)c1OC`, the IC50 in experiment [1] was determined as 3.75 µM; in experiment [2], 20.7 µM; in experiment [3], 19.2 µM.
In the same order, the values of `COc1ccc(C(=O)N(Cc2nc3ccccc3[nH]2)c2cc(OC)c(OC)c(OC)c2)cc1OC` are 22.4 µM, 34.9 µM and greater than 50 µM.
In the same order, the values of `COc1cc(N(Cc2nc3ccccc3[nH]2)S(=O)(=O)c2ccc(F)cc2)cc(OC)c1OC` are 5.68 µM, 7.99 µM and 9.38 µM.
For `COc1ccc(CN(c2cc(OC)c(OC)c(OC)c2)S(=O)(=O)c2ccc(C(C)(C)C)cc2)cc1`, in that order: 10.3 µM, 28.6 µM and 32.7 µM.
For `COc1cc(N(Cc2nc3ccccc3[nH]2)S(=O)(=O)c2ccc(C(C)(C)C)cc2)cc(OC)c1OC`, the IC50 in experiment [1] stood at 24.1 µM; in experiment [2], 29.8 µM; in experiment [3], 33.6 µM.
In the same order, the values of `COc1ccc(CN(c2cc(OC)c(OC)c(OC)c2)S(=O)(=O)c2ccccc2)cc1` are greater than 50 µM, greater than 50 µM and greater than 50 µM.
`COc1ccc(S(=O)(=O)N(Cc2ccc3c(c2)OC(C)(C)C=C3)c2ccccc2)cc1OC` registered an IC50 in experiment [7] of 0.59 µM.
As for `COc1ccc(CN(c2cc(OC)c(OC)c(OC)c2)S(=O)(=O)c2c(C)cc(C)cc2C)cc1`, the IC50 in experiment [1] is 6.44 µM; in experiment [2] it was 14.8 µM; in experiment [3], 18.7 µM.
In the same order, the values of `COc1cc(N(Cc2ccc(Cl)cc2)S(=O)(=O)c2ccc(C)cc2)cc(OC)c1OC` are 1.72 µM, 14.6 µM and 18.6 µM.
For `Cc1ccc(S(=O)(=O)N(Cc2nc3ccccc3[nH]2)c2ccc(Cl)cc2)cc1`, in that order: 24.8 µM, 42.2 µM and 38.3 µM.
For `COc1cc(N(Cc2nc3ccccc3[nH]2)S(=O)(=O)c2ccccc2)cc(OC)c1OC`, in that order: 12.4 µM, 25.5 µM and 27.3 µM.
Consider `Cc1ccc(N(CC(C)F)S(=O)(=O)c2ccc([N+](=O)[O-])cc2)cc1` (configuration not stated), for which, in experiment [8], the IC50 came to 0.0042 µM.
Regarding `Cc1ccc(S(=O)(=O)N(Cc2nc3ccccc3[nH]2)c2ccccc2)cc1`, the figures for the IC50 in experiment [1], in experiment [2] and in experiment [3] were 45.2 µM, greater than 50 µM and 49.7 µM, respectively.
On to `COc1cc(N(Cc2cccc(C)c2)S(=O)(=O)c2ccc(C)cc2)cc(OC)c1OC`, for which the IC50 in experiment [1] stood at 4.34 µM; in experiment [2], 8.58 µM; in experiment [3], 14.3 µM.
